Experimental data collected from several papers.
Protocols differ between the studies behind these lines. pEC50, pIC50: −log10 of the molar value. In brackets after ≈: the same amount, converted by molar mass.

| Compound | organism | assay | test system | conditions | quantity | result |
| --- | --- | --- | --- | --- | --- | --- |
| [2H]C([2H])(c1cc(F)c(F)cc1F)n1c(=O)n(Cc2ncn(C)n2)c(=O)[nH]/c1=N\c1cc2cn(C)nc2cc1Cl | Alphacoronavirus 1 | viral replication, inhibitor, qPCR | CRFK |  | pEC50 | ~4.30 |
| C[n+]1ccc(/C=C2\Sc3ccccc3N2CCCN2CCCCC2)c2ccccc21.[I-] | Pseudomonas aeruginosa | microbial growth, broth dilution | ATCCBAA2108 | drug-resistant strain | MIC | 64 µg/mL |
| CCOC(=O)c1cc(-c2cccc(NC(=O)Nc3ccc(Cl)c(Cl)c3)c2)on1 | Mycobacteroides abscessus | microbial growth, broth dilution | ATCC19977 | 48 h | MIC | > 64 µg/mL |
| CC1CCN(CCCN2/C(=C/c3cc[n+](C)c4ccccc34)Sc3ccccc32)CC1.[I-] | Pseudomonas aeruginosa | microbial growth, broth dilution | ATCCBAA2108 | drug-resistant strain | MIC | 16 µg/mL |
| CC[C@H](C)[C@H]1C(=O)N2CCC[C@H]2C(=O)O[C@H](C(C)(C)C)C[C@@H](C)C[C@H](O)[C@H](C)C2=N[C@@H](CCC(=O)N[C@@H](Cc3ccc(OC)cc3)C(=O)N(C)[C@@H](C)C(=O)N1C)CS2 | Zika virus | viral replication | Huh7.5 | 24 h | pIC50 | 7.82 |
| O=C(N[C@H](CO)[C@H](O)c1ccc([N+](=O)[O-])cc1)C(Cl)Cl | Bacillus | microbial growth, broth dilution | ATCC27859 |  | MIC | 0.98 µg/mL (≈ 3.03 µM) |
| COC(=O)c1cc(-c2cccc(NC(=O)Nc3ccc(F)c(F)c3)c2)on1 | Mycobacteroides abscessus | microbial growth, broth dilution | ATCC19977 | 48 h | MIC | > 64 µg/mL |
| O=C(N[C@H](CO)[C@H](O)c1ccc([N+](=O)[O-])cc1)C(Cl)Cl | Bacillus | microbial growth, broth dilution | ATCC27859 | 18 h | MIC | 0.98 µg/mL (≈ 3.03 µM) |
| COC(=O)c1cc(-c2cccc(NC(=O)Nc3ccc(Cl)c(C(F)(F)F)c3)c2)on1 | Mycobacteroides abscessus | microbial growth, broth dilution | ATCC19977 | 48 h | MIC | > 64 µg/mL |
| CCCCCOc1ccc(-c2cc(-c3ccc(C(=O)N[C@H]4C[C@@H](O)[C@@H](O)NC(=O)[C@@H]5[C@@H](O)[C@@H](C)CN5C(=O)[C@H]([C@H](O)CC(N)=O)NC(=O)[C@H]([C@H](O)[C@@H](O)c5ccc(O)c(OS(=O)(=O)O)c5)NC(=O)[C@@H]5C[C@@H](O)CN5C(=O)[C@H]([C@@H](C)O)NC4=O)cc3)no2)cc1 | Kluyveromyces marxianus | biofilm formation |  | 1 µg/mL | inhibition | 53% |
